Assay results reported in ChEMBL document CHEMBL1127497, “Studies on antiulcer drugs. 7. 2-Guanidino-4-pyridylthiazoles as histamine H2-receptor antagonists with potent gastroprotective effects against nonsteroidal antiinflammatory drug-induced injury” (J Med Chem, 1994).

What was measured:
[1] = target: Histamine H2 receptor (Cavia porcellus) (UniProt P47747); assay: H2 receptor antagonistic activity against histamine stimulated chronotropic response in isolated guinea pig right atrium at 1x10E-6 g/mL.; type: functional, tissue-based; conditions: Cardiac atrium
Histamine H2 receptor (Cavia porcellus), sequence (P47747 whole entry): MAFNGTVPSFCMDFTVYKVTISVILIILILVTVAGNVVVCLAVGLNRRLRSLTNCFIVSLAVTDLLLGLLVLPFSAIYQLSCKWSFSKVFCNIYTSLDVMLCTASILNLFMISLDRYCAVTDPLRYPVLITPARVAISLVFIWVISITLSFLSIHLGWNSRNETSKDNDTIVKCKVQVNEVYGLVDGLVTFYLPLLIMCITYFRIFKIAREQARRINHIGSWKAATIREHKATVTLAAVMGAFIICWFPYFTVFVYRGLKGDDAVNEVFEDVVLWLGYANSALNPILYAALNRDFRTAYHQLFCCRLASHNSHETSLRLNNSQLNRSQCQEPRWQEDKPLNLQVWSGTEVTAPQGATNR
Summary of the method: (§1)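 Guinea pig atrial strip under 0.3–0.6 g tension in Tyrode solution, 30 °C, gassed with 95% O2-5% CO2. Beating rate recorded. Histamine HCl 1 × 10-6 g/mL given; after washout, test compound added (single-concentration screen 1 × 10-6 g/mL) and histamine response compared before and 30 min after dosing. IC50 from three doses by probit analysis, three atria per dose.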

Rattus norvegicus [2] = assay: Inhibition of histamine stimulated gastric acid secretion in lumen perfused anaesthetized rats after 1 mg/kg intravenous dose; type: functional; conditions: Stomach
Summary of the method: (§2)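 Male SD rats (~250 g), fasted 24 h, urethane 1.25 g/kg ip. Stomach lumen perfused with saline; perfusate titrated with 25 mM NaOH. Histamine infused iv at 3 mg/kg/h. At plateau, compound given iv at 1 mg/kg. Result expressed as maximal inhibition of acid output; n = 2.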

Rattus norvegicus [3] = assay: Inhibition of aspirin induced gastric lesions in rats after peroral dose of 32 mg/kg; type: functional; conditions: Stomach, route oral
Summary of the method: (§3)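 Male SD rats (~200 g), fasted 24 h. Test compound given orally in 0.1% MC, then aspirin 200 mg/kg in 0.2 N HCl/0.1% MC (10 mL/kg) orally 30 min later. Rats killed 1 h after aspirin. Ulcer index is the summed lesion length (mm); % inhibition is relative to controls. Seven rats per group for screening; ED50 by probit from three doses, ten rats per dose.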

Histamine H2 receptor = Histamine H2 receptor (Cavia porcellus, UniProt P47747); assay: Compound was tested for H2 receptor antagonistic activity against histamine stimulated chronotropic response in isolated guinea pig right atrium; type: functional, tissue-based, Cardiac atrium; summary of the method: as §1
Histamine H2 receptor, sequence (P47747 whole entry): as above

Canis familiaris [4] = assay: Evaluated against tetragastrin stimulated gastric acid secretion in conscious Hiedenhain-pouch dogs at a dose of 0.32 mg/kg, po; type: functional; conditions: Canis lupus familiaris, Stomach
Summary of the method: (§4)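 Beagle Heidenhain-pouch dogs, 8–13 kg, oral dosing. Acid concentration titrated to pH 7 with 0.1 N NaOH; total acid output is volume × concentration. Change is relative to predosing output. ED50 by probit from three or four doses, three or four dogs per dose.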

Rattus norvegicus [5] = assay: Effect on gastric mucosal blood flow 60 minutes after administration of HCl and aspirin after drug dosing at 100 mg/kg intragastrically; type: functional, Gastric mucosa; conditions: route intragastric
Summary of the method: (§5)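 Male rats, five per group, test drug suspended in 0.1% MC given intragastrically. Aspirin 200 mg/kg in 0.2 N HCl/0.1% MC (0.2 mL) given ig 15 min later. […] Reported as mean ± SEM and % of initial.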

Canis familiaris [6] = assay: Effective dose against tetragastrin stimulated gastric acid secretion in conscious Hiedenhain-pouch dogs after peroral administration; type: functional; conditions: Canis lupus familiaris, Stomach, po; summary of the method: as §4
Rattus norvegicus [7] = assay: Effect on gastric mucosal blood flow 30 minutes after administration of HCl and aspirin after drug dosing at 100 mg/kg intragastrically; type: functional, Gastric mucosa; conditions: route intragastric; summary of the method: as §5
Rattus norvegicus [8] = assay: Effective dose against aspirin induced gastric lesions in rats after peroral administration; type: functional; conditions: Stomach, po; summary of the method: as §3
Rattus norvegicus [9] = assay: Evaluated against histamine stimulated gastric acid secretion in lumen perfused anaesthetized rats after 1 mg/kg intravenous dose; type: functional; conditions: Stomach; summary of the method: as §2
Rattus norvegicus [10] = assay: Effect on gastric mucosal blood flow 15 minutes before dosing of HCl and aspirin after drug dosing at 100 mg/kg intragastrically; type: functional, Gastric mucosa; conditions: route intragastric; summary of the method: as §5
Rattus norvegicus [11] = assay: Effect on gastric mucosal blood flow at basal value which is 15 minutes before dosing of drugs at 100 mg/kg intragastrically; type: functional, Gastric mucosa; conditions: route intragastric; summary of the method: as §5
Canis familiaris [12] = assay: Evaluated against tetragastrin stimulated gastric acid secretion in conscious Hiedenhain-pouch dogs at a dose of 0.32 mg/Kg, po; type: functional; conditions: Canis lupus familiaris, Stomach; summary of the method: as §4
Rattus norvegicus [13] = assay: Evaluated for inhibition of basal gastric acid secretion on pyolus-ligated rats after intraduodenal administration; conditions: Stomach, id
Rattus norvegicus [14] = assay: Effect on gastric mucosal blood flow at basal value which is 15 minutes before dosing of drugs at 32 mg/kg intragastrically; type: functional, Gastric mucosa; conditions: route intragastric; summary of the method: as §5
Rattus norvegicus [15] = assay: Effect on gastric mucosal blood flow 30 minutes after administration of HCl and aspirin after drug dosing at 10 mg/kg intragastrically; type: functional, Gastric mucosa; conditions: route intragastric; summary of the method: as §5
Rattus norvegicus [16] = assay: Effect on gastric mucosal blood flow 15 minutes before dosing of HCl and aspirin after drug dosing at 32 mg/kg intragastrically; type: functional, Gastric mucosa; conditions: route intragastric; summary of the method: as §5
Rattus norvegicus [17] = assay: Effect on gastric mucosal blood flow 15 minutes before dosing of HCl and aspirin after drug dosing at 10 mg/kg intragastrically; type: functional, Gastric mucosa; conditions: route intragastric; summary of the method: as §5
Rattus norvegicus [18] = assay: Effect on gastric mucosal blood flow 60 minutes after administration of HCl and aspirin after drug dosing at 10 mg/kg intragastrically; type: functional, Gastric mucosa; conditions: route intragastric; summary of the method: as §5
Rattus norvegicus [19] = assay: Effect on gastric mucosal blood flow at basal value which is 15 minutes before dosing of drugs at 10 mg/kg intragastrically; type: functional, Gastric mucosa; conditions: route intragastric; summary of the method: as §5
Rattus norvegicus [20] = assay: Evaluated for inhibition of basal gastric acid secretion in pyolus-ligated rats after intraduodenal administration; conditions: Stomach, id
Rattus norvegicus [21] = assay: Effect on gastric mucosal blood flow 30 minutes after administration of HCl and aspirin after drug dosing at 32 mg/kg intragastrically; type: functional, Gastric mucosa; conditions: route intragastric; summary of the method: as §5
Rattus norvegicus [22] = assay: Effect on gastric mucosal blood flow 60 minutes after administration of HCl and aspirin after drug dosing at 32 mg/kg intragastrically; type: functional, Gastric mucosa; conditions: route intragastric; summary of the method: as §5
Rattus norvegicus [23] = assay: Effective dose against indomethacin induced gastric lesions in rats after peroral administration; type: functional; conditions: Stomach, po
Summary of the method: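 Male SD rats (~200 g), fasted 24 h, dosed orally with test compound in 0.1% MC, ten per group. Indomethacin 5 mg/kg in 0.1% MC given orally 30 min later, then 0.35 N HCl (5 mL/kg) orally after 1 h. Killed 1 h after that. Ulcer index is the summed lesion length. ED50 by probit from three doses.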

Row | Compound | inhibition [1] [%] | inhibition in vivo at 1 mg/kg (Rattus norvegicus [2]) [%] | inhibition in vivo at 32 mg/kg (Rattus norvegicus [3]) [%] | also measured
1 | N=C(N)Nc1nc(-c2cccc(CNC(=O)C3CCCCC3)n2)cs1 | 23 | 23 | 62 | –
2 | CC(=O)Nc1cccc(-c2csc(N=C(N)N)n2)n1 | – | 16 | 43 | –
3 | CCS(=O)(=O)N/C=N\Cc1cccc(-c2csc(N=C(N)N)n2)n1 | 4 | -18 | 1 | –
4 | NC(N)=Nc1nc(CSCCC(N)=NS(N)(=O)=O)cs1 [FAMOTIDINE] | – | – | – | IC50 (Histamine H2 receptor): 300 nM
5 | CCC(=O)NCc1cccc(-c2csc(N=C(N)N)n2)n1 | 72 | 81 | 70 | inhibition in vivo at 0.32 mg/kg (Canis familiaris [4]): 50%
6 | C/N=C(/NCc1cccc(-c2csc(N=C(N)N)n2)n1)NS(C)(=O)=O | 29 | 24 | 10 | –
7 | CC(=O)NCCc1cccc(-c2csc(N=C(N)N)n2)n1 | 3 | 58 | 31 | –
8 | CC(=O)NCc1cc(-c2csc(N=C(N)N)n2)ccn1 | – | 40 | 42 | –
9 | CCNC(=O)NCc1cccc(-c2csc(N=C(N)N)n2)n1 | 52 | 91 | 34 | –
10 | CC(=O)NCc1cncc(-c2csc(N=C(N)N)n2)c1 | 22 | 10 | 42 | –
11 | N=C(N)Nc1nc(-c2cccc(CC(=N)NS(N)(=O)=O)n2)cs1 | – | 42 | 16 | –
12 | CNC(=C[N+](=O)[O-])NCCSCc1ccc(CN(C)C)o1 [RANITIDINE] | 44 | – | 3 | Flow rate (Rattus norvegicus [5]): 55.4 ml min-1 100g-1; ED50 (Canis familiaris [6]): 0.3 mg/kg; Flow rate (Rattus norvegicus [7]): 53.4 ml min-1 100g-1; ED50 (Rattus norvegicus [8]): > 100 mg/kg; inhibition in vivo at 1 mg/kg (Rattus norvegicus [9]): 72%; Flow rate (Rattus norvegicus [10]): 82.3 ml min-1 100g-1; Flow rate (Rattus norvegicus [11]): 85.3 ml min-1 100g-1; inhibition in vivo at 0.32 mg/kg (Canis familiaris [12]): 41%; ED50 (Rattus norvegicus [13]): 30.5 mg/kg; IC50 (Histamine H2 receptor): 3400 nM
13 | NC(N)=Nc1nc(CSCC/C(N)=N/S(N)(=O)=O)cs1 [FAMOTIDINE] | 87 | 96 | 22 | Flow rate (Rattus norvegicus [14]): 58.4 ml min-1 100g-1; ED50 (Canis familiaris [6]): 0.042 mg/kg; ED50 (Rattus norvegicus [8]): > 100 mg/kg; Flow rate (Rattus norvegicus [15]): 62.5 ml min-1 100g-1; Flow rate (Rattus norvegicus [16]): 60.5 ml min-1 100g-1; Flow rate (Rattus norvegicus [17]): 73 ml min-1 100g-1; Flow rate (Rattus norvegicus [18]): 50.5 ml min-1 100g-1; Flow rate (Rattus norvegicus [19]): 68.6 ml min-1 100g-1; inhibition in vivo at 0.32 mg/kg (Canis familiaris [4]): 96%; ED50 (Rattus norvegicus [20]): 3.5 mg/kg; Flow rate (Rattus norvegicus [21]): 46.9 ml min-1 100g-1; Flow rate (Rattus norvegicus [22]): 43.4 ml min-1 100g-1; ED50 (Rattus norvegicus [23]): > 100 mg/kg
14 | N=C(N)Nc1nc(-c2cccc(CNC(=O)C3CCCCCC3)n2)cs1 | 13 | 43 | 93 | inhibition in vivo at 0.32 mg/kg (Canis familiaris [4]): 67%
15 | C/N=C(\NC#N)NCc1cccc(-c2csc(N=C(N)N)n2)n1 | 43 | 15 | 37 | –
16 | N=C(N)Nc1nc(-c2ccc(CC(=N)NS(N)(=O)=O)o2)cs1 | 84 | 99 | 49 | inhibition in vivo at 0.32 mg/kg (Canis familiaris [4]): 92%
17 | CSCC(=O)NCc1cccc(-c2csc(N=C(N)N)n2)n1 | 37 | 4 | 80 | –
18 | CC(C)(C)C(=O)NCc1cccc(-c2csc(N=C(N)N)n2)n1 | – | 22 | 58 | –
19 | CC(C)C(=O)NCc1cccc(-c2csc(N=C(N)N)n2)n1 | 62 | 21 | 65 | –
20 | CNC(=O)NCc1cccc(-c2csc(N=C(N)N)n2)n1 | 86 | 79 | 57 | –
21 | CN/C(=C\[N+](=O)[O-])NCc1cccc(-c2csc(N=C(N)N)n2)n1 | -14 | 18 | -27 | –
22 | CCCNC(=O)NCc1cccc(-c2csc(N=C(N)N)n2)n1 | 82 | 90 | 42 | –
23 | CC(=O)NCc1cccc(-c2csc(N=C(N)N)n2)n1.Cl | 66 | 82 | 68 | Flow rate (Rattus norvegicus [14]): 58.9 ml min-1 100g-1; ED50 (Canis familiaris [6]): 0.063 mg/kg; ED50 (Rattus norvegicus [8]): 13.3 mg/kg; Flow rate (Rattus norvegicus [15]): 67.9 ml min-1 100g-1; Flow rate (Rattus norvegicus [16]): 65.3 ml min-1 100g-1; Flow rate (Rattus norvegicus [17]): 70.2 ml min-1 100g-1; Flow rate (Rattus norvegicus [18]): 61 ml min-1 100g-1; Flow rate (Rattus norvegicus [19]): 70.4 ml min-1 100g-1; inhibition in vivo at 0.32 mg/kg (Canis familiaris [4]): 95%; ED50 (Rattus norvegicus [20]): 12.6 mg/kg; Flow rate (Rattus norvegicus [21]): 63.1 ml min-1 100g-1; Flow rate (Rattus norvegicus [22]): 60.4 ml min-1 100g-1; ED50 (Rattus norvegicus [23]): 6.5 mg/kg; IC50 (Histamine H2 receptor): 1300 nM
24 | CCCC(=O)NCc1cccc(-c2csc(N=C(N)N)n2)n1 | 25 | 71 | 56 | –
25 | CS(=O)(=O)NCc1cccc(-c2csc(N=C(N)N)n2)n1 | 50 | 46 | 60 | –

The next lines start with results.

Row | inhibition [1] [%] | Compound | inhibition in vivo at 1 mg/kg (Rattus norvegicus [2]) [%] | inhibition in vivo at 32 mg/kg (Rattus norvegicus [3]) [%] | also measured
26 | 32 | N=C(N)Nc1nc(-c2cccc(CNC(=O)C3CCOC3)n2)cs1 (centres undefined) | 51 | 42 | –
27 | 60 | N=C(N)Nc1nc(-c2cccc(CNC(=O)C3CC3)n2)cs1 | 91 | 62 | inhibition in vivo at 0.32 mg/kg (Canis familiaris [4]): 48%
28 | 76 | N=C(N)Nc1nc(-c2cccc(CNC(=O)CSCc3ccco3)n2)cs1 | 16 | 49 | –
29 | 46 | N=C(N)Nc1nc(-c2cccc(CNC=O)n2)cs1 | 83 | 57 | –
30 | 100 | N=C(N)Nc1nc(-c2cccc(CNC(N)=O)n2)cs1 | 98 | 34 | inhibition in vivo at 0.32 mg/kg (Canis familiaris [4]): 78%
31 | 72 | N=C(N)Nc1nc(-c2cccc(CNC(=O)C(F)(F)F)n2)cs1 | 43 | 43 | –
32 | 7 | N=C(N)Nc1nc(-c2cccc(CNC(=O)C3CCCO3)n2)cs1 (centres undefined) | 6 | 66 | –
33 | 2 | N=C(N)Nc1nc(-c2cccc(CNC(=O)C3CCC3)n2)cs1 | 61 | 82 | –
34 | 2 | N=C(N)Nc1nc(-c2cccc(CNC(=O)C3CCC(=O)CC3)n2)cs1 | 37 | 62 | –
35 | 13 | N=C(N)Nc1nc(-c2cccc(CNC(=O)c3ccco3)n2)cs1 | 34 | 69 | –
36 | 32 | N=C(N)Nc1nc(-c2cccc(CNC(=O)C3CCCC3)n2)cs1 | 67 | 92 | inhibition in vivo at 0.32 mg/kg (Canis familiaris [4]): 22%
